Data taken from ChEMBL document CHEMBL1144568, “Synthesis of novel potent hepatitis C virus NS3 protease inhibitors: discovery of 4-hydroxy-cyclopent-2-ene-1,2-dicarboxylic acid as a N-acyl-L-hydroxyproline bioisostere” (Bioorg Med Chem, 2007).

Experiment: Inhibition of full length HCV NS3/4A protease
Design: species or system Hepacivirus hominis
In short: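 30 min room-temperature preincubation with inhibitor, then FRET substrate RET S1 at 2 µM final. Activity followed continuously 20 min (ex 355/em 500 nm); IC50 by non-linear fit, Ki derived from IC50.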

SMILES | Ki [nM]
CCC[C@H](NC(=O)[C@H]1C[C@H](Oc2cc(-c3ccccc3)nc3cc(OC)ccc23)C=C1C(=O)N[C@H](C(=O)N[C@H](C(=O)OC)C1CCCCC1)C(C)C)C(=O)O | 2560
C=C[C@@H]1C[C@]1(NC(=O)C1CC(Oc2cc(-c3ccccc3)nc3cc(OC)ccc23)C=C1C(=O)N[C@H](C(=O)N[C@H](C(=O)NC)C1CCCCC1)C(C)(C)C)C(=O)OC(C)(C)C (some centres undefined) | > 2000
C=C[C@@H]1C[C@]1(NC(=O)[C@@H]1C[C@@H](Oc2cc(-c3ccccc3)nc3cc(OC)ccc23)C=C1C(=O)N[C@H](C(=O)N[C@H](C(=O)NC)C1CCCCC1)C(C)(C)C)C(=O)O | 1.3
C=C[C@@H]1C[C@]1(NC(=O)C1CC(Oc2cc(-c3ccccc3)nc3cc(OC)ccc23)C=C1C(=O)N[C@H](C(=O)N[C@H](C(=O)OC)C1CCCCC1)C(C)(C)C)C(=O)OC(C)(C)C (some centres undefined) | > 2000
C=C[C@@H]1C[C@]1(NC(=O)C1CC(Oc2cc(-c3ccccc3)nc3cc(OC)ccc23)C=C1C(=O)N[C@H](C(=O)N(C)[C@H](C(=O)NC)C1CCCCC1)C(C)(C)C)C(=O)O (some centres undefined) | > 5000
CCC[C@H](NC(=O)[C@@H]1C[C@@H](Oc2cc(-c3ccccc3)nc3cc(OC)ccc23)C=C1C(=O)N[C@H](C(=O)N[C@H](C(=O)OC)C1CCCCC1)C(C)C)C(=O)O | 102
CC[C@H](NC(=O)C1CC(Oc2cc(-c3ccccc3)nc3cc(OC)ccc23)C=C1C(=O)N[C@H](C(=O)N[C@H](C(=O)NC)C1CCCCC1)C(C)(C)C)C(=O)O (some centres undefined) | 280
C=C[C@@H]1C[C@]1(NC(=O)[C@@H]1C[C@@H](Oc2cc(-c3ccccc3)nc3cc(OC)ccc23)C=C1C(=O)N[C@H](C(=O)N[C@H](C(=O)OC)C1CCCCC1)C(C)(C)C)C(=O)O | 1.1
CCC[C@H](NC(=O)C1CC(Oc2cc(-c3ccccc3)nc3cc(OC)ccc23)C=C1C(=O)N[C@H](C(=O)N[C@H](C(=O)NC)C1CCCCC1)C(C)(C)C)C(=O)O (some centres undefined) | 67
CCC[C@H](NC(=O)[C@@H]1C[C@@H](Oc2cc(-c3ccccc3)nc3cc(OC)ccc23)C=C1C(=O)N[C@H](C(=O)N[C@H](C(=O)OC)C1CCCCC1)C(C)(C)C)C(=O)O | 30
CCC[C@H](NC(=O)[C@H]1C[C@H](Oc2cc(-c3ccccc3)nc3cc(OC)ccc23)C=C1C(=O)N[C@H](C(=O)N[C@H](C(=O)OC)C1CCCCC1)C(C)(C)C)C(=O)O | > 2000
CC[C@H](NC(=O)C1CC(Oc2cc(-c3ccccc3)nc3cc(OC)ccc23)C=C1C(=O)N[C@H](C(=O)N[C@H](C(=O)OC)C1CCCCC1)C(C)(C)C)C(=O)O (some centres undefined) | 503
C=C[C@@H]1C[C@]1(NC(=O)C1CC(Oc2cc(-c3ccccc3)nc3cc(OC)ccc23)C=C1C(=O)N[C@H](C(=O)N[C@H](C(=O)OC)C1CCCCC1)C(C)C)C(=O)O (some centres undefined) | 24
C=C[C@@H]1C[C@]1(NC(=O)[C@@H]1C[C@@H](Oc2cc(-c3ccccc3)nc3cc(OC)ccc23)C[C@H]1C(=O)N[C@H](C(=O)N[C@H](C(=O)NC)C1CCCCC1)C(C)(C)C)C(=O)O | 16
CC[C@H](NC(=O)C1CC(Oc2cc(-c3ccccc3)nc3cc(OC)ccc23)C=C1C(=O)N[C@H](C(=O)OC)C(C)C)C(=O)O (some centres undefined) | > 2000
CC[C@H](NC(=O)[C@@H]1C[C@@H](Oc2cc(-c3ccccc3)nc3cc(OC)ccc23)C=C1C(=O)N[C@@H](C(=O)N[C@@H](C(=O)OC)C1CCCCC1)C(C)C)C(=O)O | > 2000
CC[C@H](NC(=O)C1CC(Oc2cc(-c3ccccc3)nc3cc(OC)ccc23)C=C1C(=O)N[C@H](C(=O)N[C@H](C(=O)OC)C1CCCCC1)C(C)C)C(=O)O (some centres undefined) | 523
C=C[C@@H]1C[C@]1(NC(=O)[C@H]1C[C@H](Oc2cc(-c3ccccc3)nc3cc(OC)ccc23)C=C1C(=O)N[C@H](C(=O)N[C@H](C(=O)OC)C1CCCCC1)C(C)(C)C)C(=O)O | 108
C=C[C@@H]1C[C@]1(NC(=O)[C@H]1C[C@H](Oc2cc(-c3ccccc3)nc3cc(OC)ccc23)C=C1C(=O)N[C@H](C(=O)N[C@H](C(=O)NC)C1CCCCC1)C(C)(C)C)C(=O)O | 23
